Measured values reported in ChEMBL document CHEMBL1152792, “Synthesis and anticonvulsant activity of amino acid-derived sulfamides” (J Med Chem, 2009).
Active and inactive are the calls of the source. The rule behind the calls is not given here.

Key:
[1] = test system: Mus musculus; test: Anticonvulsant activity in ip dosed albino mouse after 0.25 hrs by MES test; type: functional
[2] = test system: Mus musculus; test: Anticonvulsant activity in ip dosed albino mouse after 0.5 hrs by MES test; type: functional
[3] = organism: Mus musculus; test: Ratio of valproic acid ED50 to compound ED50 in albino mouse after 0.5 hrs by MES test; type: functional
[4] = test system: Mus musculus; test: Anticonvulsant activity in albino mouse at 30 mg/kg, ip after 4 hrs by PTZ test; type: functional, organism-based; design: dose 30 mg/kg
Summary of the method: (§1)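 NIH Anticonvulsant Drug Development (ADD) program phase I screen in adult male albino mice (18–23 g). Compound given ip in 30% PEG 400 and 10% water at 0.01 mL/g body weight. Seizures were induced electrically (MES) or chemically (PTZ), and animals were tested 0.5 and 4 h after dosing. Result scored as protected/tested animals.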

[5] = test system: Mus musculus; test: Toxicity in albino mouse at 30 mg/kg, ip after 4 hrs by rotarod test; type: organism-based; design: dose 30 mg/kg, route intraperitoneal; conditions: in vivo
Summary of the method: (§2)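 Neurotoxicity was screened by the standardized rotarod test in the ADD phase I protocol. Adult male albino mice (18–23 g) received compound ip in 30% PEG 400 and 10% water at 0.01 mL/g. Animals were tested 0.5 and 4 h post-dose. Result scored as toxic/tested animals.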

[6] = test system: Mus musculus; test: Anticonvulsant activity in albino mouse at 30 mg/kg, ip after 4 hrs by MES test; type: functional, organism-based; design: dose 30 mg/kg; summary of the method: as §1
[7] = test system: Mus musculus; test: Anticonvulsant activity in albino mouse at 100 mg/kg, ip after 0.5 hrs by PTZ test; type: functional, organism-based; design: dose 100 mg/kg; summary of the method: as §1
[8] = organism: Mus musculus; test: Ratio of valproic acid ED50 to compound ED50 in albino mouse after 2 hrs by MES test; type: functional
Summary of the method: (§3)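 The compound ED50 came from ip dosing in male albino mice (six per dose) at the time of peak effect. The valproate ED50 was taken from earlier literature.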

[9] = test system: Mus musculus; test: Toxicity in albino mouse at 100 mg/kg, ip after 4 hrs by rotarod test; type: organism-based; design: dose 100 mg/kg, route intraperitoneal; conditions: in vivo; summary of the method: as §2
[10] = test system: Mus musculus; test: Toxicity in albino mouse at 300 mg/kg, ip after 4 hrs by rotarod test; type: organism-based; design: dose 300 mg/kg, route intraperitoneal; conditions: in vivo; summary of the method: as §2
[11] = test system: Mus musculus; test: Toxicity in albino mouse at 100 mg/kg, ip after 0.5 hrs by rotarod test; type: organism-based; design: dose 100 mg/kg, route intraperitoneal; conditions: in vivo; summary of the method: as §2
[12] = test system: Mus musculus; test: Anticonvulsant activity in albino mouse at 100 mg/kg, ip after 0.5 hrs by MES test; type: functional, organism-based; design: dose 100 mg/kg; summary of the method: as §1
[13] = test system: Mus musculus; test: Toxicity in albino mouse at 30 mg/kg, ip after 0.5 hrs by rotarod test; type: organism-based; design: dose 30 mg/kg, route intraperitoneal; conditions: in vivo; summary of the method: as §2
[14] = test system: Mus musculus; test: Toxicity in albino mouse at 300 mg/kg, ip after 0.5 hrs by rotarod test; type: organism-based; design: dose 300 mg/kg, route intraperitoneal; conditions: in vivo; summary of the method: as §2
[15] = test system: Mus musculus; test: Anticonvulsant activity in ip dosed albino mouse after 2 hrs by MES test; type: functional
Summary of the method: (§4)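 Phase II quantitative MES test in adult male albino mice (18–23 g). Compound given ip in 30% PEG 400 and 10% water at 0.01 mL/g. Testing was done at the previously determined time of peak effect. Six mice per dose group; ED50 (dose protecting 50% of animals, μmol/kg) calculated from the dose–response curve.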

[16] = test system: Mus musculus; test: Anticonvulsant activity in albino mouse at 100 mg/kg, ip after 4 hrs by MES test; type: functional, organism-based; design: dose 100 mg/kg; summary of the method: as §1
[17] = test system: Mus musculus; test: Anticonvulsant activity in albino mouse at 100 mg/kg, ip after 4 hrs by PTZ test; type: functional, organism-based; design: dose 100 mg/kg; summary of the method: as §1
[18] = test system: Mus musculus; test: Anticonvulsant activity in albino mouse at 300 mg/kg, ip after 4 hrs by PTZ test; type: functional, organism-based; design: dose 300 mg/kg; summary of the method: as §1
[19] = test system: Mus musculus; test: Anticonvulsant activity in albino mouse at 30 mg/kg, ip after 0.5 hrs by MES test; type: functional, organism-based; design: dose 30 mg/kg; summary of the method: as §1
[20] = test system: Mus musculus; test: Anticonvulsant activity in albino mouse at 300 mg/kg, ip after 4 hrs by MES test; type: functional, organism-based; design: dose 300 mg/kg; summary of the method: as §1
[21] = test system: Mus musculus; test: Anticonvulsant activity in albino mouse at 300 mg/kg, ip after 0.5 hrs by MES test; type: functional, organism-based; design: dose 300 mg/kg; summary of the method: as §1
[22] = test system: Mus musculus; test: Anticonvulsant activity in ip dosed albino mouse after 4 hrs by MES test; type: functional; summary of the method: as §4
[23] = organism: Mus musculus; test: Ratio of valproic acid ED50 to compound ED50 in albino mouse after 4 hrs by MES test; type: functional; summary of the method: as §3

Compound | Activity [4] | Activity [5] | Activity [6] | Activity [7] | Activity [9] | Activity [10] | Activity [11] | Activity [13] | Activity [14] | Activity [17] | further results
CCCC(CCC)C(=O)O [VALPROIC ACID] |  |  |  |  |  |  |  |  |  |  | ED50 [1]: 1010 µmol/kg
CCCC(CCC)C(=O)NCC(N)=O [VALROCEMIDE] |  |  |  |  |  |  |  |  |  |  | ED50 [2]: 755 µmol/kg; Ratio ED50 [3]: 1.3
CCCC(CCC)CNS(=O)(=O)NCCC(=O)OC | inactive | Non-toxic | Active | Active | Non-toxic | Non-toxic | Non-toxic | Non-toxic | Non-toxic | inactive | Ratio ED50 [8]: 12.8; Activity [12]: inactive; ED50 [15]: 79 µmol/kg; Activity [16]: inactive
COC(=O)CCNS(=O)(=O)Oc1ccccc1O | inactive | Non-toxic | inactive | inactive | Non-toxic | Non-toxic | Non-toxic | Non-toxic | Non-toxic | inactive | Activity [18]: inactive; Activity [19]: inactive; Activity [20]: inactive; Activity [21]: inactive; ED50 [22]: 374 µmol/kg; Ratio ED50 [23]: 2.7
